Active and inactive are the calls of the source. No cut-off for these calls is given here.
What was measured:
[1] = tested on: SH-SY5Y; assay: Antioxidant activity in human SH-SY5Y cells assessed as decrease in t-BuOOH-induced intracellular ROS production at 5 to 20 uM incubated for 24 hrs prior to t-BuOOH challenge measured after 30 mins by DCFHDA-based fluorescence assay; assay type: functional, cell-based
How it was run: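 SH-SY5Y cells (DMEM, 10% FCS, 37 °C, 5% CO2) seeded 1 × 10^4/well and grown 24 h. Compound added for 24 h; Trolox control at 5, 10, 20 μM. Cells are then washed, loaded with 5 μM DCFH-DA in PBS for 30 min, and challenged with 0.1 mM t-BuOOH for 30 min. Fluorescence read at ex 485/em 535 nm. Result is % of control by formula; three independent experiments in sextuplicate.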

[2] = Cytotoxicity against human SH-SY5Y cells assessed as cell viability at 10 uM after 24 hrs by MTT assay; assay type: cell-based
How it was run: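 SH-SY5Y cells seeded 5 × 10^4/well, then exposed to compound for 24 h at 37 °C. MTT (0.5 mg/mL final) added for 4 h; formazan dissolved in DMSO and read at 570 nm. Viability is treated/untreated absorbance × 100, each corrected for zero-day control. Three independent experiments in sextuplicate.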

[3] = target: T1, Amine oxidase [flavin-containing] B (Homo sapiens, UniProt P27338)
T1 sequence (P27338 whole entry): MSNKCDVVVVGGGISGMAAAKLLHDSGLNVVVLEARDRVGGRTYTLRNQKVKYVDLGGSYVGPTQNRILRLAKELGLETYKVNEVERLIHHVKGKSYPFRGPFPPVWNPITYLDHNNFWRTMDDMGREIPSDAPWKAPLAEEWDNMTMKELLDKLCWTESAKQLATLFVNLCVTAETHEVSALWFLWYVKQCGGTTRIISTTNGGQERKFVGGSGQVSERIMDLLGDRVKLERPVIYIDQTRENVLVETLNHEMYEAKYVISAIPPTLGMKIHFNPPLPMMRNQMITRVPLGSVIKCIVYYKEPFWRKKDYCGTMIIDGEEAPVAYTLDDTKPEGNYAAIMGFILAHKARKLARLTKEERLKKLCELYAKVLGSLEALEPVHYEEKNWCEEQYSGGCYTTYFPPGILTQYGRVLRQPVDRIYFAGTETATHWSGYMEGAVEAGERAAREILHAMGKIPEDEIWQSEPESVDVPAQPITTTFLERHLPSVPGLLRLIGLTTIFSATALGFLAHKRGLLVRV

[4] = target: Amyloid-beta precursor protein (Homo sapiens, UniProt P05067)
Sequence of Amyloid-beta precursor protein (P05067 whole entry): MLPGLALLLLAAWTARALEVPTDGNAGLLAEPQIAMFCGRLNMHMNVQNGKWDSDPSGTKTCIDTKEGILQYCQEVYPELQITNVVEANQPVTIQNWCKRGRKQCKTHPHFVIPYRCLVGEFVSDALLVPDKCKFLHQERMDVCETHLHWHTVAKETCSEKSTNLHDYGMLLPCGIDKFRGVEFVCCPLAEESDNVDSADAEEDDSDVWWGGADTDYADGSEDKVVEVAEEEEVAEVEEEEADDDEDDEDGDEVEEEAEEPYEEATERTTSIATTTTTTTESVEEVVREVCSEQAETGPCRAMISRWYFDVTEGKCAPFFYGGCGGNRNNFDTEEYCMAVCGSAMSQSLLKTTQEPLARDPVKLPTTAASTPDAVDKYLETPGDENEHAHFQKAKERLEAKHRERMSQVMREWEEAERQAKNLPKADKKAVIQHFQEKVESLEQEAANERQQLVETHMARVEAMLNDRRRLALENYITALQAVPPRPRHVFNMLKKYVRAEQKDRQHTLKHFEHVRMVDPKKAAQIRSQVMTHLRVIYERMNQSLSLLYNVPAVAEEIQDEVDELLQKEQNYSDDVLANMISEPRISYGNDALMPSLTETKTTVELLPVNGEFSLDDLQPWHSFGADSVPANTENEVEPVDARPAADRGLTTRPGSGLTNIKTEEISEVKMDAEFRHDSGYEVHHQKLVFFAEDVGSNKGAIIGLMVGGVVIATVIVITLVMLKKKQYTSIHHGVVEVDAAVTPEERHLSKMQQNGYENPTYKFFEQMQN

[5] = target: Acetylcholinesterase (Electrophorus electricus, UniProt O42275); assay: Inhibition of electric eel AChE using acetylthiocholine chloride as substrate preincubated for 15 mins followed by substrate addition measured every 1 min by Ellman's method
Sequence of Acetylcholinesterase (O42275 whole entry): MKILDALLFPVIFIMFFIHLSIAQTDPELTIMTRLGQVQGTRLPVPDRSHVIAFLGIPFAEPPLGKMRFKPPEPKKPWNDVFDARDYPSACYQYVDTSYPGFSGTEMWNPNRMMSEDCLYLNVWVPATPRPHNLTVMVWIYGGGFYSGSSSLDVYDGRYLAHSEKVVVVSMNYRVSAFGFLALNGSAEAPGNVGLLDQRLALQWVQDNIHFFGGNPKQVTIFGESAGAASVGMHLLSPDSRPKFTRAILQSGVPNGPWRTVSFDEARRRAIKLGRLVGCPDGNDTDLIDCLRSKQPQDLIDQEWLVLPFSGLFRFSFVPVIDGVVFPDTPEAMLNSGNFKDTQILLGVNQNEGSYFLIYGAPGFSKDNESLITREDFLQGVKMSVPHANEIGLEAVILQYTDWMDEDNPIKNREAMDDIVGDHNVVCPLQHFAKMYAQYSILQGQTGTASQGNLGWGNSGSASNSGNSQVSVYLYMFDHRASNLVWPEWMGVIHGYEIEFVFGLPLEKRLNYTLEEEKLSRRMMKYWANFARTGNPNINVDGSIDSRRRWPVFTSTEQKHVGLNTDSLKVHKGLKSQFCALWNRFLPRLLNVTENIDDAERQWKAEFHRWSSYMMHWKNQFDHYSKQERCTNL
How it was run: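 Ellman method in 0.1 M potassium phosphate buffer, pH 8.0, 1 mL assay containing DTNB and thiocholine substrate (each 50 μL of 0.01 M stock). Enzyme (AChE stock 2.0 units/mL) preincubated with compound 15 min at 37 °C, then substrate added. A412 read at 1 min intervals at 37 °C. Each concentration in triplicate. IC50 from at least three experiments.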

[6] = target: T2, Amine oxidase [flavin-containing] A (Homo sapiens, UniProt P21397); assay: Inhibition of human recombinant MAOA using p-tyramine as substrate incubated for 15 mins prior to substrate addition measured after 20 mins by fluorescence plate reader analysis
T2 sequence (P21397 whole entry): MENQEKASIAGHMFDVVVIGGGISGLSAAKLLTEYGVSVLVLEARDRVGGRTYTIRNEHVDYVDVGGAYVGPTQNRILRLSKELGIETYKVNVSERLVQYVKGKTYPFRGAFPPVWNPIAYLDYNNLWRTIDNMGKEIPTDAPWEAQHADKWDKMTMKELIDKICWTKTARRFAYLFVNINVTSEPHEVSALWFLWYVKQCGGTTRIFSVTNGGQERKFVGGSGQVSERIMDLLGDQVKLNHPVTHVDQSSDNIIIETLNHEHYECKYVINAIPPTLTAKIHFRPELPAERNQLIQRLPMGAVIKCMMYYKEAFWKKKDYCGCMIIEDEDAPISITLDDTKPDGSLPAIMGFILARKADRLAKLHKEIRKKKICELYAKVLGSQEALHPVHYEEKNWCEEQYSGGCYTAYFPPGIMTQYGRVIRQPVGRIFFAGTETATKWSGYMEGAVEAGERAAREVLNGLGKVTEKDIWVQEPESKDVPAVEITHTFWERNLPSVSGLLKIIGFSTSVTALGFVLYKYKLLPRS

[7] = tested on: Mus musculus; assay: Acute toxicity in KM mouse at 677 to 2000 mg/kg, po after 14 days; assay type: organism-based; design: dose 677-2000 mg/kg, route oral; settings: in vivo, 336 h
How it was run: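 Male KM mice (22 days, 18−20 g), fasted overnight with free access to water, n = 5 per group; single oral dose of 0, 677, 1333 or 2000 mg/kg suspended in 0.5% CMC-Na. Watched continuously for 4 h, intermittently for 24 h, then occasionally to day 14 for behaviour and mortality; killed day 14, heart, liver and kidneys examined macroscopically.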

[8] = target: Cholinesterase (Equus caballus, UniProt P81908); assay: Inhibition of equine serum BuChE using butylthiocholine chloride as substrate preincubated for 15 mins followed by substrate addition measured every 1 min by Ellman's method
Sequence of Cholinesterase (P81908 whole entry): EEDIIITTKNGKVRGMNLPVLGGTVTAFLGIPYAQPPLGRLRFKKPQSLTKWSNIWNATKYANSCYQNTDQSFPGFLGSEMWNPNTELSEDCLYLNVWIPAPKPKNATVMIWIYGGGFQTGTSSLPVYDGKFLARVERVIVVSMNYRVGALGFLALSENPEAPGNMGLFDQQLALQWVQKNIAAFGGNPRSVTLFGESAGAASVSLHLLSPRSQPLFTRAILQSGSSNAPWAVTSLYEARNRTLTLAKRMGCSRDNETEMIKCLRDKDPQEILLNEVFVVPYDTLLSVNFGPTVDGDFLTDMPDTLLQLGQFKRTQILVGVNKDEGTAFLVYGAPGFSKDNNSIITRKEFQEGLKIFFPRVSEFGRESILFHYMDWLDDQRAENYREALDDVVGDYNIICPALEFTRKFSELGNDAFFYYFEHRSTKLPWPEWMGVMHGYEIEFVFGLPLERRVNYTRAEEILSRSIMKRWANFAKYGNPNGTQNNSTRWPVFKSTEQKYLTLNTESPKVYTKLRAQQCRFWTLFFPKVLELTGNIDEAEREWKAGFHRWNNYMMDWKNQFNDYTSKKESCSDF

SMILES | Activity [1] | Activity [2] | IC50 [3] | IC50 [4] | IC50 [5] | IC50 [6] | Activity [7] | IC50 [8]
Cc1c(C)c2c(c(C)c1O)CCC(C)(C(=O)O)O2 (racemic) | Active | – | – | – | – | – | – | –
COc1cc(/C=C/c2ccc(NCc3cc(N(C)C)ccc3O)cc2)cc(OC)c1 | – | Non-toxic | 12.2 µM | 7.56 µM | 36 µM | 8.19 µM | Non-toxic | > 50 µM
CN(C)c1ccc(O)c(CNc2ccc(/C=C/c3cc(O)cc(O)c3)cc2)c1 | – | Non-toxic | 14.1 µM | 6.51 µM | 6.27 µM | 7.08 µM | – | 21.2 µM

— ChEMBL document CHEMBL2401626 (J Med Chem, 2013)
